From ChEMBL document CHEMBL1250448, “Inhibitor hijacking of Akt activation” (Nat Chem Biol, 2009)

Columns and labels:
[1] = target: T1, Tyrosine-protein kinase receptor TYRO3 (Homo sapiens) (UniProt Q06418); test: Inhibition of TYRO3 at 1 uM in presence of 10 uM ATP by Select Screen kinase assay relative to untreated control
T1 sequence (whole entry): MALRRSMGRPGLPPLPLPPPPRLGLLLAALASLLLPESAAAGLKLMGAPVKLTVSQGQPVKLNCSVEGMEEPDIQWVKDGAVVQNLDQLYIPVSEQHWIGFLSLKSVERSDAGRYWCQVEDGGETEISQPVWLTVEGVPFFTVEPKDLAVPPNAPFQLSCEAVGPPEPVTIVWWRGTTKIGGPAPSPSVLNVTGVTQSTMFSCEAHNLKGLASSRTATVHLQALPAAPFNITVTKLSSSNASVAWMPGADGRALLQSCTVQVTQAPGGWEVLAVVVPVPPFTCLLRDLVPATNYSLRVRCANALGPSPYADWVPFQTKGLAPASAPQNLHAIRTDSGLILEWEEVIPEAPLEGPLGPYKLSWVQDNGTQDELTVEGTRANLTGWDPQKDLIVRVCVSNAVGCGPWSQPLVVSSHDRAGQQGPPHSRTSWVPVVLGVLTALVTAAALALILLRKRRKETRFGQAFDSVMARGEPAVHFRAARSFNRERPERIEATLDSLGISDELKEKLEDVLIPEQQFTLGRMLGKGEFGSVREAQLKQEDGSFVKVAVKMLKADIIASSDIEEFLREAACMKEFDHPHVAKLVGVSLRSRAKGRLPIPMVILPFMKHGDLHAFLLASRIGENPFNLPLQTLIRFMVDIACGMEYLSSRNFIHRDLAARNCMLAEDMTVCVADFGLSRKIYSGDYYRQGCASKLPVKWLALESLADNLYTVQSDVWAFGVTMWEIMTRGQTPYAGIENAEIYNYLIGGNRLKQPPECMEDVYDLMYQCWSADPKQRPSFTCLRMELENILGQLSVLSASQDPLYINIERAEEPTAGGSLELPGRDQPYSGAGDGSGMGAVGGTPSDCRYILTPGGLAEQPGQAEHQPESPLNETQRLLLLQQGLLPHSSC
How it was run: (§1)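 Commercial SelectScreen profiling panel of 220 purified kinases. Each kinase was tested at a single inhibitor concentration of 1 μM, and activity was expressed as percent inhibition.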

[2] = target: T2, G protein-coupled receptor kinase 3 (Homo sapiens) (UniProt P35626); test: Inhibition of ADRBK2 at 1 uM in presence of 10 uM ATP by Select Screen kinase assay relative to untreated control
T2 sequence (whole entry): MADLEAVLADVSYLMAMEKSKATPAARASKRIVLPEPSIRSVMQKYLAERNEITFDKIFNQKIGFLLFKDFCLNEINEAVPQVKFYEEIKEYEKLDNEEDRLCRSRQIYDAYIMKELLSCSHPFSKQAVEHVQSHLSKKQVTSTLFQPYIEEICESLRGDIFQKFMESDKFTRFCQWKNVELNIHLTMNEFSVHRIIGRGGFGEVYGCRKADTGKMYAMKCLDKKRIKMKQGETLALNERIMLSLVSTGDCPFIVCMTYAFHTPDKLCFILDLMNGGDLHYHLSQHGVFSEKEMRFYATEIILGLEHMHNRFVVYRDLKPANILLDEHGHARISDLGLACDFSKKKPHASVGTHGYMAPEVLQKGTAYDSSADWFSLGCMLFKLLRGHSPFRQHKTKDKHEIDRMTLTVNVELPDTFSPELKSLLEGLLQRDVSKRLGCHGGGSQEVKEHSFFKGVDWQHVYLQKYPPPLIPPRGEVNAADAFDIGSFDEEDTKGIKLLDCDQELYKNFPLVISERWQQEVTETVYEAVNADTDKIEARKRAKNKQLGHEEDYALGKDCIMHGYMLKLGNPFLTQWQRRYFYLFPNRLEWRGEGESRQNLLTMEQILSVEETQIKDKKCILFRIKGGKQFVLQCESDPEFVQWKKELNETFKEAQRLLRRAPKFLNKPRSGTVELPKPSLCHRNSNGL
How it was run: (§2)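 Single-point screen at 1 μM against a panel of 220 purified kinases, run by Invitrogen staff as a SelectScreen profiling service. Read-out is percent inhibition of kinase activity.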

[3] = target: Serine/threonine-protein kinase Nek7 (Homo sapiens) (UniProt Q8TDX7); test: Inhibition of NEK7 at 1 uM in presence of 100 uM ATP by Select Screen kinase assay relative to untreated control; how it was run: as §1
[4] = target: Serine/threonine-protein kinase 25 (Homo sapiens) (UniProt O00506); test: Inhibition of STK25 at 1 uM in presence of 100 uM ATP by Select Screen kinase assay relative to untreated control; how it was run: as §1
[5] = target: Ephrin type-A receptor 5 (Homo sapiens) (UniProt P54756); test: Inhibition of EPHA5 at 1 uM in presence of 10 uM ATP by Select Screen kinase assay relative to untreated control; how it was run: as §2
[6] = target: Receptor tyrosine-protein kinase erbB-2 (Homo sapiens) (UniProt P04626); test: Inhibition of ERBB2 at 1 uM in presence of 10 uM ATP by Select Screen kinase assay relative to untreated control; how it was run: as §2
[7] = target: Mitogen-activated protein kinase 3 (ERK1) (Homo sapiens) (UniProt P27361); test: Inhibition of MAPK3 at 1 uM in presence of 10 uM ATP by Select Screen kinase assay relative to untreated control
[8] = target: G protein-coupled receptor kinase 5 (Homo sapiens) (UniProt P34947); test: Inhibition of GRK5 at 1 uM in presence of 10 uM ATP by Select Screen kinase assay relative to untreated control
How it was run: (§3)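 Single-concentration profiling at 1 μM against a panel of 220 purified kinases, run as an outsourced SelectScreen kinase profiling service. Activity is expressed as percent inhibition.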

[9] = test system: Platelet-derived growth factor receptor alpha (Homo sapiens), P16234 [D842V]; test: Inhibition of PDGFRalpha D842V mutant at 1 uM in presence of 10 uM ATP by Select Screen kinase assay relative to untreated control; how it was run: as §1
[10] = target: Mitogen-activated protein kinase kinase kinase 8 (Homo sapiens) (UniProt P41279); test: Inhibition of MAP3K8 at 1 uM in presence of 100 uM ATP by Select Screen kinase assay relative to untreated control; how it was run: as §3
Mitogen-activated protein kinase kinase kinase 8 (Homo sapiens), sequence (P41279 whole entry): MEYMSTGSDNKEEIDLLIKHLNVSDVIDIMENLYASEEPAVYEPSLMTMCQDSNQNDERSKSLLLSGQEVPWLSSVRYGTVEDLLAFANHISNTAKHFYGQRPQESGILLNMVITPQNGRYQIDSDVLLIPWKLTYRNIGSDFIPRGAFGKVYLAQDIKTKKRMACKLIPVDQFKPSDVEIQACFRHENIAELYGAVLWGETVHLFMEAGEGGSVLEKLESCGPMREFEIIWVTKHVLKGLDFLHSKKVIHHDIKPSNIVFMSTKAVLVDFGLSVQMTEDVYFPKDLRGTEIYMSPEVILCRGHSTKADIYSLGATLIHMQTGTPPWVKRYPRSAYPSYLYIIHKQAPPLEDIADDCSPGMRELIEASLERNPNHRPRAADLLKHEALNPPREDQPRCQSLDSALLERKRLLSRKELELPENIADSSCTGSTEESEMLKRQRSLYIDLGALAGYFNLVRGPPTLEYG

Serine/threonine-protein kinase 25 (Homo sapiens), sequence (O00506 whole entry, looked up): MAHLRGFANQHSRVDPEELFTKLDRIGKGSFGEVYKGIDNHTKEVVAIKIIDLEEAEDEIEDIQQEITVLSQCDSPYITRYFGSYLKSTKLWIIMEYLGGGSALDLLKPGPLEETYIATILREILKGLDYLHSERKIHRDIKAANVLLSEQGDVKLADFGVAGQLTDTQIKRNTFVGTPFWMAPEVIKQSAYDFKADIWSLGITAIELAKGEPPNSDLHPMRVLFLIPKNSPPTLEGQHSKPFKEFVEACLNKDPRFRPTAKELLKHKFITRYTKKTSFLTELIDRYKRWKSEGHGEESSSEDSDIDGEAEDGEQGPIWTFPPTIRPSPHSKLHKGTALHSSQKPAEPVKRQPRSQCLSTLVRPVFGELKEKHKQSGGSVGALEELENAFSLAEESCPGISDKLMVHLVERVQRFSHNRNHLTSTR
Receptor tyrosine-protein kinase erbB-2 (Homo sapiens), sequence (P04626 whole entry): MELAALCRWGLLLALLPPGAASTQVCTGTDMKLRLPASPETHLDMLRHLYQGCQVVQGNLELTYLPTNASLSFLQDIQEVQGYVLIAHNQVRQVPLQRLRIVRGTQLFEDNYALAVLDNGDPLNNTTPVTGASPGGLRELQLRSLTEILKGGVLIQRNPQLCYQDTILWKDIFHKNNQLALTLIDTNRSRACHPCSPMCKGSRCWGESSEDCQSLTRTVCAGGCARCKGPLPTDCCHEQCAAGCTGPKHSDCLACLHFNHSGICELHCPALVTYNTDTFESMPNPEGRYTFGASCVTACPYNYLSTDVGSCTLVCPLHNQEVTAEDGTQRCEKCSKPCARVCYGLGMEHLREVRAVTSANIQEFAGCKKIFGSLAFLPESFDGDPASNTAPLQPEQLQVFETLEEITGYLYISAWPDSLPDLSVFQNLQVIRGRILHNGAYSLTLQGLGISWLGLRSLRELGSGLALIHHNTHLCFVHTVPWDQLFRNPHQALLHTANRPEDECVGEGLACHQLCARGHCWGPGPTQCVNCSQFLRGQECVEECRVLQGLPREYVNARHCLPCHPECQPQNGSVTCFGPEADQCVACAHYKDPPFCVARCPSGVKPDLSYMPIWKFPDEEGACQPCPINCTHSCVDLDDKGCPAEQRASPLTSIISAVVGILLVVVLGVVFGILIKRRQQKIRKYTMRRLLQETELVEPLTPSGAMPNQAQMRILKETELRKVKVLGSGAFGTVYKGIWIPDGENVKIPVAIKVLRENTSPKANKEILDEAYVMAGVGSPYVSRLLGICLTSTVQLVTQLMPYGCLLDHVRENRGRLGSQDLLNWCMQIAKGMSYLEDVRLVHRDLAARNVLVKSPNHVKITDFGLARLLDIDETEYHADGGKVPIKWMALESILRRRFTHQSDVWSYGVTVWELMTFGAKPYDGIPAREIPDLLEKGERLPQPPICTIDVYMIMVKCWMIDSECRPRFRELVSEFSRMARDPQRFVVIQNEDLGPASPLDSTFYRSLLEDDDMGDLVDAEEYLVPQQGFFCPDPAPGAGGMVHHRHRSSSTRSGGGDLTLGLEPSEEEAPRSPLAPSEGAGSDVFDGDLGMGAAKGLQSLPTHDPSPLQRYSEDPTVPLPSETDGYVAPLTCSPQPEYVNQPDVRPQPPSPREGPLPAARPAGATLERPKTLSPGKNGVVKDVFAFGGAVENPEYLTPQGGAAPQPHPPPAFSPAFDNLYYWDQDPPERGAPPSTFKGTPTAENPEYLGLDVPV
Serine/threonine-protein kinase Nek7 (Homo sapiens), sequence (Q8TDX7 whole entry, looked up): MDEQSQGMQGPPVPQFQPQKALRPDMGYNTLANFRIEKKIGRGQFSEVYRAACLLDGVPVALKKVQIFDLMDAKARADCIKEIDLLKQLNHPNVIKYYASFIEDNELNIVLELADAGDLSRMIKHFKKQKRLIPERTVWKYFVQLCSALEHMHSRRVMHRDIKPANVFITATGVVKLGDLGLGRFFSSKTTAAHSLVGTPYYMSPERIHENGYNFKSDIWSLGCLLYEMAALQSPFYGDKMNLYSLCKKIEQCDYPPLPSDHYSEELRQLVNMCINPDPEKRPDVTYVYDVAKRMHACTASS
Platelet-derived growth factor receptor alpha (Homo sapiens), P16234 [D842V], sequence (P16234 whole entry D842V): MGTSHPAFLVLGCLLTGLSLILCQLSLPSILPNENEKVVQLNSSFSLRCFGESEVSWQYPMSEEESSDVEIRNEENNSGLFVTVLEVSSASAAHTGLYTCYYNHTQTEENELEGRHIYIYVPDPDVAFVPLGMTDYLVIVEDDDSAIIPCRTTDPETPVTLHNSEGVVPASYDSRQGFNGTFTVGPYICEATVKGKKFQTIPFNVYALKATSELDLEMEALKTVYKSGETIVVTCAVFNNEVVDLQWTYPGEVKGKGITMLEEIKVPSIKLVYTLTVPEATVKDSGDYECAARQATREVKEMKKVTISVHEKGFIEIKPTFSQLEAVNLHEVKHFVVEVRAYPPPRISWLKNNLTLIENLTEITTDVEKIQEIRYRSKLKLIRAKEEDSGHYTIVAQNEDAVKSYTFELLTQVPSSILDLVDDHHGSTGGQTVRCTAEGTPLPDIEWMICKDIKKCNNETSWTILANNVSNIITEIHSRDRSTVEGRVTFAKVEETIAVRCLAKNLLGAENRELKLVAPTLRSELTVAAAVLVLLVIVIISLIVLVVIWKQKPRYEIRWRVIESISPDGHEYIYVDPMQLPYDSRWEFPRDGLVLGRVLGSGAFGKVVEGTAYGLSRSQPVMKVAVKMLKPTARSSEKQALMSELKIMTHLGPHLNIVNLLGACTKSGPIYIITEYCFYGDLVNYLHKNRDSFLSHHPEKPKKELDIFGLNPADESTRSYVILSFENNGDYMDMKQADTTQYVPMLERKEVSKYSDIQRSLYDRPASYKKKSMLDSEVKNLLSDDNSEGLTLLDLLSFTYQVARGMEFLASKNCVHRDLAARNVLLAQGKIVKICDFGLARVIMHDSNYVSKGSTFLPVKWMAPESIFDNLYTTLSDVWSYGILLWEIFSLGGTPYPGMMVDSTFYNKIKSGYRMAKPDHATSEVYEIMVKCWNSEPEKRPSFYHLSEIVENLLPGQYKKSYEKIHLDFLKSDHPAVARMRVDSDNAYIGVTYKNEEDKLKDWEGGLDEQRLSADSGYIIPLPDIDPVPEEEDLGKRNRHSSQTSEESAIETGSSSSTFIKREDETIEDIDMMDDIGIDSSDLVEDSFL
Ephrin type-A receptor 5 (Homo sapiens), sequence (P54756 whole entry): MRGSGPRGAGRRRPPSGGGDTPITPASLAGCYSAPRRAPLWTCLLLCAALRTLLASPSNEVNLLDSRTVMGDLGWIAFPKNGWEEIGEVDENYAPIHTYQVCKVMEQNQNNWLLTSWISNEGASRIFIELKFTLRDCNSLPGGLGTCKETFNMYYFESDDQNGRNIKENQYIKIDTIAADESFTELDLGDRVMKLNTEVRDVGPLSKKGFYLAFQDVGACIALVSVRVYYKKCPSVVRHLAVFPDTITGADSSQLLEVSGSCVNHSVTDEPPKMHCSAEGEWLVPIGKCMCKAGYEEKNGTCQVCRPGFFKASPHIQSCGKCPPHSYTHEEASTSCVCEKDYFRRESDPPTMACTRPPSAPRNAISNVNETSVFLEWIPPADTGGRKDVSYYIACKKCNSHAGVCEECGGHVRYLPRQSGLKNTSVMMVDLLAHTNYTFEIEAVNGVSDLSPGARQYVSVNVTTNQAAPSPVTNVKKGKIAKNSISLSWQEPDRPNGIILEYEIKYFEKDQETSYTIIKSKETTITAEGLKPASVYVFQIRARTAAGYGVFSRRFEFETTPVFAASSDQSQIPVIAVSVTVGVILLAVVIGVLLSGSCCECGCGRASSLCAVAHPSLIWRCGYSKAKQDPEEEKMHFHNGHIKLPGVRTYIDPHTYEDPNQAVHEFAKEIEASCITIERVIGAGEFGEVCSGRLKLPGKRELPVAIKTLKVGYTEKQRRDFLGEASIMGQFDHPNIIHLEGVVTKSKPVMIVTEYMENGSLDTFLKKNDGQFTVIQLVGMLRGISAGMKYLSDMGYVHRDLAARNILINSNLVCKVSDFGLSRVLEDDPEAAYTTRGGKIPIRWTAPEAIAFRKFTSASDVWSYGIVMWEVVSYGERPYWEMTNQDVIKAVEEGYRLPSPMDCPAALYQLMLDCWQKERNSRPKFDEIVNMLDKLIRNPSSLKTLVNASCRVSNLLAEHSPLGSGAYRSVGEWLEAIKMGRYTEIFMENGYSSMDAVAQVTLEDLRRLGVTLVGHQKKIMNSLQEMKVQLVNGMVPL
Mitogen-activated protein kinase 3 (ERK1) (Homo sapiens), sequence (P27361 whole entry, looked up): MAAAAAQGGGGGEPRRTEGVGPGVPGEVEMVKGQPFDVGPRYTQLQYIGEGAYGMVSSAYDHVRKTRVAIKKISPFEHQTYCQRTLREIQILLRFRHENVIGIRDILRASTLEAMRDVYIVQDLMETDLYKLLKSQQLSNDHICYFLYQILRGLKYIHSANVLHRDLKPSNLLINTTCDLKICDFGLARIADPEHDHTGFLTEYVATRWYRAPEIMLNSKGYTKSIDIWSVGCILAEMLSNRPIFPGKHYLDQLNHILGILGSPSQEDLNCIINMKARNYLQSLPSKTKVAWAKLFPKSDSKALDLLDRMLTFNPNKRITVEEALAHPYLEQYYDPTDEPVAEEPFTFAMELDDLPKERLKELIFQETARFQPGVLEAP

SMILES	inhibition [1] [%]	inhibition [2] [%]	inhibition [3] [%]	inhibition [4] [%]	inhibition [5] [%]	inhibition [6] [%]	inhibition [7] [%]	inhibition [8] [%]	inhibition [9] [%]	inhibition [10] [%]
COc1ccccc1N1CCN(c2ncnc3[nH]nc(Br)c23)CC1	37	8	13	14	11	8	14	7	2	17
Cc1n[nH]c2ccc(-c3cncc(OC[C@@H](N)Cc4c[nH]c5ccccc45)c3)cc12	14	1	1	102	1	-6	43	46	11	50
O=C(NCCCNc1nc(Nc2cccc(NC(=O)N3CCCC3)c2)ncc1I)c1cccs1	42	10	9	13	18	10	47	7	106	54
